Compound activity deposited in PubChem BioAssay by several laboratories.
Most compounds without a hit are left out; they make up all but 2% or so of the library.
TWEAK-Fn14 inh – inhibitors of TWEAK-Fn14 signaling, primary screen, luciferase reporter cells, uHTS; inhibition, % at 10 µM; actives 2% (n = 360,000); TWEAK-stimulated Fn14 reporter cells, luciferase luminescence, 8 h; in the data active = inhibition above about 50%
TROY NFkB inh – inhibitors of TROY-driven NF-kB signaling, primary screen, Q293 LMP1-TROYcd cells, NF-kB luciferase, uHTS; inhibition, % at 10 µM; actives 0.98% (n = 360,000); AID 1347056, 2019; Q293 LMP1-TROYcd NF-kB luciferase reporter, 4 h;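 active = compounds whose plate-normalised and pattern-corrected inhibition of the luciferase reporter signal at the single screening dose is 50% or more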
CaV13 FRET inh – Disruptors of the CACNA1D IQ motif to Ca2+-dependent inactivation inhibitor domain association, primary screening, Förster resonance energy transfer in intact living …; HEK cells, CFP/YFP FRET ICDI-IQ, plate reader, 10 min; percent FRET-ratio fall versus neutral wells; inhibition, % at 12.3 µM; actives 0.098% (n = 340,000); AID 743397;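 active = mean replicate inhibition of at least 30% and at least 1% of replicates passing that level; inconclusive = only one of the two criteria is met; inactive = neither criterion is met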
Xi reactivation – activators of inactive X chromosome reactivation, primary screen, imaging, XiGFP fibroblasts, GFP high-content imaging, set 2; activation, % at 7.58 µM; AID 743238, 2013; actives 0.055% (n = 360,000); XiGFP mouse fibroblasts, % GFP-positive cells imaging, 3 d; cells co-treated with 5-aza-dC sensitizer; scaled so ellipticine positive control = 100%;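 active = mean normalized replicate activation at least 10% and every replicate at or above 10%; inconclusive = only one of the two criteria met; inactive = mean below 10% and not all replicates reach 10%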
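Material: SV40-immortalized XiGFP fibroblast cells, line 68-5-11 | Buffer or medium: DMEM containing 5-aza-dC | Dosing: One concentration, pinned | Times: 3 d treatment, 15 min room-temperature fixation | Controls: Ellipticine 6 µM positive control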
LGR2 inh – inhibitors of bursicon-induced LGR2 CRE-luciferase signal, primary screen, cell-based, HEK293, CRE-luciferase reporter, bursicon stimulation | Drosophila bursicon receptor LGR2 (rickets) | inhibition, % at 9.99 µM | AID 720647, 2013 | bursicon-stimulated, 4 h | actives 0.35% (n = 380,000);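 active = drop in luminescence signal, shown as inhibition above about 50% in the replicate tests, limit read from the data, passing the limit was not always enough; inconclusive = probably only some replicates passing the limit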;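 also: agonist challenge used bursicon conditioned medium at about half maximal strength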
A number is an active result; 0 = inactive; ? = inconclusive; - = no result given.

SMILES	TWEAK-Fn14 inh	TROY NFkB inh	CaV13 FRET inh	Xi reactivation	LGR2 inh
CCOC(=O)c1ccc(NC(=O)Cn2nc(C)c3ccccc3c2=O)cc1	0	0	0	0	0
CC1=NN(c2nc(-c3ccc(C)cc3)cs2)C(=O)C1N=Nc1cccc(O)c1 (configuration not stated)	50	0	0	0	0
CCCNC(=O)C1(C)CCCN(Cc2ccc(-c3ccccc3)o2)C1 (configuration not stated)	70	0	0	0	0
O=C(c1cnc2c(c1)COc1ccc(Cl)cc1-2)c1ccccc1O	0	0	0	-	0
Cc1nn(-c2ccccc2)c(C)c1NC(=O)COc1ccc(Br)cc1Cl	78.2	0	0	0	0
Cc1ccc(C)n1-n1c(C)nc2sc(-c3ccccc3)cc2c1=O	69.1	0	-	-	-
Cc1c(C)c2ccc(OCC(=O)NCc3ccccn3)cc2oc1=O	0	0	0	0	0
COc1ccc(CCN2C(=O)CSC2=Nc2ccc(C(C)C)cc2)cc1OC	58	0	0	0	0
CCc1ccc(-c2cc(C(=O)Nn3cnnc3)c3ccccc3n2)cc1	59	0	0	-	0
CC(C)NC(=O)N1[C@@H](CO)[C@@H](c2ccccc2)C12CN(C(=O)c1ccccn1)C2	-	-	-	0	0
O=C1/C(=C/c2cccc([N+](=O)[O-])c2)CCc2ccccc21	93	0	0	0	0
O=S(=O)(c1ccccc1)N1CCN(Cc2ccccc2)CC1	0	0	0	0	0
COc1ccccc1CNc1ncnc2cc(Cl)ccc12	0	0	0	0	0
O=C(NCC[C@@H]1CC[C@@H](NS(=O)(=O)c2cccc(F)c2)[C@H](CO)O1)C1CCCC1	-	-	-	0	0
COc1cccc(/C=C/C(=O)OCC(=O)c2c[nH]c3ccccc23)c1	0	0	0	0	0
CN(C)C(=O)c1ccc(-c2ccc3c(c2)[C@H]2[C@H](CCN2C(=O)c2cnccn2)[C@@H](CO)N3)cc1	-	-	-	0	0
CCS(=O)(=O)N1CCC2(CC1)CN(C(=O)c1ccc(F)cc1)[C@@H](CO)c1[nH]c3cc(OC)ccc3c12	-	-	-	0	0
CO[C@H]1CC[C@@H]2CCOc3ccc(C#N)cc3C(=O)N(C)C[C@@H](C)C(=O)N(C)C[C@@H]1O2	-	-	-	0	0
O=C(C[C@@H]1C=C[C@@H](NC(=O)c2ccc(F)cc2)[C@H](CO)O1)NCCc1ccccc1	-	-	-	0	0
FCCCOc1ccc(-c2nccc(-c3ccccn3)n2)cc1	0	0	0	0	0
CC(=O)CSc1nnc(-c2ccc3c(c2)OCO3)o1	58	0	0	-	-
CCCNC(=O)N1CC2(CCN(C(C)=O)CC2)c2c(n(C)c3cc(OC)ccc23)[C@@H]1CO	-	-	-	0	0
COCC(=O)N(C)C[C@@H]1Oc2cc(C#C[C@H](C)O)ccc2S(=O)(=O)N([C@@H](C)CO)C[C@H]1C	-	-	-	0	0
COc1ccc(/C=C2/SC(=S)N(CCC(=O)N3CCN(C)CC3)C2=O)cc1	0	0	0	0	0
C[C@H](CO)N1C[C@H](C)[C@H](CN(C)C(=O)Cc2ccccn2)Oc2ncc(C#C[C@@H](C)O)cc2C1=O	-	-	-	0	0
SMILES	TWEAK-Fn14 inh	TROY NFkB inh	CaV13 FRET inh	Xi reactivation	LGR2 inh
CCCCn1c(=O)[nH]c(=O)c2c1nc(CN1C(=O)c3ccccc3S1(=O)=O)n2CCC	0	0	0	-	-
O=C(Nc1ccccc1)N1CCCCN2[C@@H](CO)[C@H](c3ccc(C4=CCCCC4)cc3)[C@@H]2C1	-	-	-	0	0
COCC(=O)Nc1ccc2c(c1)[C@@H]1C[C@@H](CC(=O)N3CCc4ccccc4C3)O[C@@H](CO)[C@@H]1O2	-	-	-	0	0
S=C(NN=C1C2CC3CC(C2)CC1C3)Nc1ccccc1	94	75	0	-	-
Nc1ccc(-c2nc3cc(N)ccc3o2)cc1	0	0	0	0	0
COCC#Cc1ccc([C@H]2[C@@H](CO)N3CCCCN(C(=O)Nc4cc(F)ccc4F)C[C@H]23)cc1	-	-	-	0	0
COc1cc2c(cc1NC(=O)C(C)Sc1ccc(NC(C)=O)cc1)oc1ccccc12 (configuration not stated)	66	0	0	0	0
COc1ccc(NC(=O)N(C)C[C@H]2Oc3ccc(NC(=O)NC4CCCCC4)cc3CC(=O)N([C@H](C)CO)C[C@H]2C)cc1	-	-	-	0	0
O=C(Nc1ccn(Cc2c(F)c(F)cc(F)c2F)n1)c1ccc(COc2ccccc2Cl)cc1	0	0	0	-	0
CC1C/C(=C/c2ccncc2)C(=O)/C(=C/c2ccncc2)C1 (configuration not stated)	100	66	0	0	103
O=C1O/C(=C/c2ccccc2)c2ccccc21	0	0	0	0	0
CC[C@H](C)[C@@H]1NC(=O)[C@@H](CC(C)C)NC(=O)[C@H](C(C)C)NC(=O)[C@H]2CSSC[C@H](NC1=O)C(=O)N2	106.7	86.3	0	0	72.2
CC(C)NC(=O)N1[C@@H]2CN(CC(F)(F)F)C[C@H]1C2c1ccccc1 (some centres not stated)	-	-	-	0	-
CCOC(=O)c1cnc(Nc2nc3ccccc3o2)nc1C	93	56	0	-	82
Cc1sc2nc(SCC(=O)Nc3c(C)n(C)n(-c4ccccc4)c3=O)n(C)c(=O)c2c1C	58.5	0	0	-	-
Cc1nc2cc(-c3ccc(Cl)cc3)nn2c(C)c1CCC(=O)NC(C)c1ccc2c(c1)OCCO2 (configuration not stated)	56	0	0	0	0
O=C(Nc1ccc2c(c1)OCCO2)c1ccccc1	0	0	-	-	-
CN(C)CCCN(C(=O)CCS(=O)(=O)c1ccccc1)c1nc2cc3c(cc2s1)OCO3	69	56	-	0	0
CCC(C)Sc1cc(-c2nc3cc(C)ccn3c2NC2CCCCC2)ccc1OC (configuration not stated)	0	0	0	0	0
NC(=O)COC(=O)c1c2c(nc3ccccc13)CCCCC2	0	55	0	0	0
COc1ccc(-c2ccc([C@@H]3[C@@H](CO)N4C(=O)CN(Cc5ccccc5)C[C@H]34)cc2)cc1	-	-	-	0	0
O=S(=O)(Nc1ccc(O)c(Sc2nc3ccccc3s2)c1)c1cccc2ccccc12	50	67	0	0	0
O=C(CCCc1ccccn1)c1ccccc1	84	0	0	0	0
C[C@@H]1CCCCO[C@H](CN(C)S(=O)(=O)c2cn(C)cn2)[C@@H](C)CN([C@@H](C)CO)C(=O)c2cc(NC(=O)Nc3ccccc3)ccc2O1	-	-	-	0	0
CN(C)CC(=O)N[C@H]1CC[C@@H](CC(=O)NCc2ccccc2F)O[C@@H]1CO	-	-	-	0	0
SMILES	TWEAK-Fn14 inh	TROY NFkB inh	CaV13 FRET inh	Xi reactivation	LGR2 inh
CN1C2CCC1/C(=C\c1ccccc1F)C(=O)/C2=C/c1ccccc1F	83	0	0	0	0
O=C(C1CC1)N1CC2(C1)[C@H](c1ccccc1)[C@@H](CO)N2C(=O)CC1CC1	-	-	-	0	0
Cc1sc2cc3c(c(C(=O)c4ccccc4)[n+]2c1C)-c1cccc2cccc-3c12	-	-	0	0	65.0
COc1ccc2c3c(n(C)c2c1)[C@@H](CO)N(S(C)(=O)=O)CC31CN(C(=O)c2ccccn2)C1	-	-	-	0	0
C/C=C/c1cnc2c(c1)C(=O)N([C@@H](C)CO)C[C@@H](C)[C@H](CN(C)C(=O)NC1CCCCC1)O2	-	-	-	0	0
CN(C)c1ccc(-c2nc3cc(N)ccc3o2)cc1	74	0	0	0	?
